According to ChEMBL document CHEMBL1142419, “Antimycobacterial activities of novel 2-(sub)-3-fluoro/nitro-5,12-dihydro-5-oxobenzothiazolo[3,2-a]quinoline-6-carboxylic acid” (Bioorg Med Chem, 2008):
In brackets after ≈: the same amount, converted by molar mass.

Tests used:
[1] = tested on: Mycobacterium tuberculosis; assay: Antimycobacterial activity against Mycobacterium tuberculosis H37Rv by agar dilution method; type: functional
Procedure, shortened: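 MIC by agar dilution on Middlebrook 7H11 agar supplemented with OADC, following an NCCLS-like procedure, run in duplicate. The MDR-TB clinical isolate was resistant to isoniazid, rifampicin, ethambutol and ofloxacin.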

[2] = tested on: Mycolicibacterium smegmatis; assay: Antimycobacterial activity against Mycobacterium smegmatis MC2 by agar dilution method; type: functional
Procedure, shortened: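 Agar dilution on Middlebrook 7H11 agar supplemented with OADC, following an NCCLS-like procedure; MIC determined in duplicate against M. smegmatis ATCC 14468 (MC²).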

[3] = tested on: Vero; assay: Cytotoxicity against african green monkey Vero cells after 72 hrs by MTT assay; type: cell-based; conditions: Chlorocebus sabaeus
Procedure, shortened: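 Vero mammalian cells were exposed to compounds for 72 h, with testing at 62.5 µg/ml. Viability was read as cellular conversion of MTT to formazan (non-radioactive cell proliferation kit), and IC50 was reported.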

[4] = tested on: Mycobacterium tuberculosis; assay: Antimycobacterial activity against Mycobacterium tuberculosis ATCC 35801 infected in CD1 mouse assessed as bacterial load in spleen at 25 mg/kg, ip after 10 days; type: functional; conditions: route intraperitoneal
Procedure, shortened: (§1)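 Six-week-old female CD-1 mice, six per group, infected intravenously via caudal vein with ~10⁷ viable M. tuberculosis ATCC 35801. Intraperitoneal dosing began 10 days after inoculation and ran 10 days. On day 35 post-infection, spleens and right lungs were removed and homogenized. Serial 10-fold dilutions were plated on 7H10 agar (37 °C, ambient air, 4 weeks). Log CFU compared against vehicle-treated controls.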

[5] = tested on: Mycobacterium tuberculosis; assay: Antimycobacterial activity against Mycobacterium tuberculosis ATCC 35801 infected in CD1 mouse assessed as bacterial load in lung at 25 mg/kg, ip after 10 days; type: functional; conditions: route intraperitoneal; procedure, shortened: as §1
[6] = Inhibition of Mycobacterium smegmatis DNA gyrase supercoiling activity; set-up: species or system Mycolicibacterium smegmatis

**Q.** What does the source list for `CC1CN(c2cc3c(cc2F)c(=O)c(C(=O)O)c2sc4ccccc4n23)CC(C)O1` (centres undefined)?
**A.** MIC [1]: 7.34 µM (≈ 3.13 µg/mL); MIC [2]: 29.3 µM (≈ 12.5 µg/mL)

**Q.** For `O=C(O)c1cn2c(n1)CN(c1cc3c(cc1F)c(=O)c(C(=O)O)c1sc4ccccc4n13)CC2`, which MIC [1] is on record?
**A.** 3.26 µM (≈ 1.56 µg/mL)

**Q.** What about the IC50 [3] of the same compound?
**A.** > 131 µM

**Q.** And the MIC [2]?
**A.** 52.2 µM (≈ 25 µg/mL)

**Q.** With `O=C(O)c1c(=O)c2cc([N+](=O)[O-])c(N3CCC(O)(c4ccc(Cl)cc4)CC3)cc2n2c1sc1ccccc12` as the compound, how does the MIC [1] read?
**A.** 2.84 µM (≈ 1.56 µg/mL)

**Q.** What about the IC50 [3] of the same compound?
**A.** 114 µM

**Q.** What about the MIC [2] of the same compound?
**A.** 90.9 µM (≈ 50 µg/mL)

**Q.** Which MIC [1] does the source give for `CC(C)(C)NC(=O)C1c2ccccc2CCN1c1cc2c(cc1F)c(=O)c(C(=O)O)c1sc3ccccc3n12` (centres undefined) here?
**A.** 2.87 µM (≈ 1.56 µg/mL)

**Q.** And the IC50 [3]?
**A.** 115 µM

**Q.** And the MIC [2]?
**A.** 46 µM (≈ 25 µg/mL)

**Q.** What does the source list for `NNC(=O)c1ccncc1` [ISONIAZID]?
**A.** MIC [1]: 0.36 µM (≈ 0.0494 µg/mL); Log10 cfu [4]: 4.71; Log10 cfu [5]: 5.86; IC50 [3]: > 456 µM; MIC [2]: 45.6 µM (≈ 6.25 µg/mL)

**Q.** With `COc1ccc(CC2C3=C(CCCC3)CCN2c2cc3c(cc2[N+](=O)[O-])c(=O)c(C(=O)O)c2sc4ccccc4n23)cc1` (centres undefined) as the compound, how does the MIC [1] read?
**A.** 10.5 µM (≈ 6.25 µg/mL)

**Q.** What about the MIC [2] of the same compound?
**A.** 83.9 µM (≈ 50 µg/mL)

**Q.** For `O=C(O)c1c(=O)c2cc([N+](=O)[O-])c(N3CCC(n4c(=O)[nH]c5cc(Cl)ccc54)CC3)cc2n2c1sc1ccccc12`, which MIC [1] is on record?
**A.** 5.31 µM (≈ 3.13 µg/mL)

**Q.** What about the MIC [2] of the same compound?
**A.** 84.8 µM (≈ 50 µg/mL)

**Q.** With `Cc1onc(-c2c(F)cccc2F)c1C(=O)N1CCN(c2cc3c(cc2[N+](=O)[O-])c(=O)c(C(=O)O)c2sc4ccccc4n23)CC1` as the compound, how does the MIC [1] read?
**A.** 4.85 µM (≈ 3.13 µg/mL)

**Q.** What about the MIC [2] of the same compound?
**A.** 77.5 µM (≈ 50 µg/mL)

**Q.** What does the source list for `O=C(O)c1c(=O)c2cc(F)c(N3CCN(C(c4ccccc4)c4ccc(Cl)cc4)CC3)cc2n2c1sc1ccccc12` (centres undefined)?
**A.** MIC [1]: 2.61 µM (≈ 1.56 µg/mL); IC50 [3]: 104 µM; MIC [2]: 10.4 µM (≈ 6.25 µg/mL)

**Q.** Which results are given for `CC(C)(C)OC(=O)NC1C2CN(c3cc4c(cc3[N+](=O)[O-])c(=O)c(C(=O)O)c3sc5ccccc5n34)CC21` (centres undefined)?
**A.** MIC [1]: 2.91 µM (≈ 1.56 µg/mL); IC50 [3]: 58.2 µM; MIC [2]: 93.2 µM (≈ 50 µg/mL)

**Q.** What does the source list for `O=C(O)c1c(=O)c2cc([N+](=O)[O-])c(N3CCN(C(=O)C4COc5ccccc5O4)CC3)cc2n2c1sc1ccccc12` (centres undefined)?
**A.** MIC [1]: 10.7 µM (≈ 6.25 µg/mL); MIC [2]: 85.2 µM (≈ 50 µg/mL)

**Q.** For `O=C(O)c1c(=O)c2cc(F)c(N3CCC(N4CCCCC4)CC3)cc2n2c1sc1ccccc12`, which MIC [1] is on record?
**A.** 0.39 µM (≈ 0.187 µg/mL)

**Q.** And the IC50 [3]?
**A.** 130 µM

**Q.** What about the IC50 [6] of the same compound?
**A.** > 50 µg/mL

**Q.** What about the MIC [2] of the same compound?
**A.** 6.53 µM (≈ 3.13 µg/mL)

**Q.** Which results are given for `O=C(O)c1c(=O)c2cc([N+](=O)[O-])c(N3CCN(C(=O)c4ccco4)CC3)cc2n2c1sc1ccccc12`?
**A.** MIC [1]: 6.04 µM (≈ 3.13 µg/mL); MIC [2]: 48.2 µM (≈ 25 µg/mL)

**Q.** With `CC(C)(C)OC(=O)NC1C2CN(c3cc4c(cc3F)c(=O)c(C(=O)O)c3sc5ccccc5n34)CC21` (centres undefined) as the compound, how does the MIC [1] read?
**A.** 0.37 µM (≈ 0.189 µg/mL)

**Q.** And the IC50 [3]?
**A.** > 113 µM

**Q.** What about the IC50 [6] of the same compound?
**A.** 50 µg/mL (≈ 98.1 µM)

**Q.** And the MIC [2]?
**A.** 6.14 µM (≈ 3.13 µg/mL)

**Q.** With `CN1CCN(c2cc3c(cc2F)c(=O)c(C(=O)O)c2sc4ccccc4n23)CC1c1ccccc1` (centres undefined) as the compound, how does the MIC [1] read?
**A.** 12.8 µM (≈ 6.25 µg/mL)

**Q.** What about the MIC [2] of the same compound?
**A.** 103 µM (≈ 50 µg/mL)

**Q.** For `COc1cc2c(cc1OC)CN(c1cc3c(cc1[N+](=O)[O-])c(=O)c(C(=O)O)c1sc4ccccc4n13)CC2`, which MIC [1] is on record?
**A.** 1.47 µM (≈ 0.781 µg/mL)

**Q.** And the IC50 [3]?
**A.** 118 µM

**Q.** What about the MIC [2] of the same compound?
**A.** 47 µM (≈ 25 µg/mL)

**Q.** With `O=C(O)c1c(=O)c2cc(F)c(N3CCN(Cc4ccc5c(c4)OCO5)CC3)cc2n2c1sc1ccccc12` as the compound, how does the MIC [1] read?
**A.** 1.47 µM (≈ 0.781 µg/mL)

**Q.** And the IC50 [3]?
**A.** > 118 µM

**Q.** And the MIC [2]?
**A.** 5.89 µM (≈ 3.13 µg/mL)

**Q.** Which MIC [1] does the source give for `O=C(O)c1c(=O)c2cc([N+](=O)[O-])c(N3CCN(C(c4ccccc4)c4ccc(Cl)cc4)CC3)cc2n2c1sc1ccccc12` (centres undefined) here?
**A.** 5.01 µM (≈ 3.13 µg/mL)

**Q.** And the IC50 [3]?
**A.** 50 µM

**Q.** And the MIC [2]?
**A.** 40 µM (≈ 25 µg/mL)

**Q.** For `O=C(O)c1cn2c(n1)CN(c1cc3c(cc1[N+](=O)[O-])c(=O)c(C(=O)O)c1sc4ccccc4n13)CC2`, which MIC [1] is on record?
**A.** 1.54 µM (≈ 0.778 µg/mL)

**Q.** And the IC50 [3]?
**A.** 124 µM

**Q.** What about the MIC [2] of the same compound?
**A.** 98.2 µM (≈ 49.6 µg/mL)
